Calls of active or inactive are those of the source. No cut-off for these calls is given here.
Assays:
[1] = biological target: T1, Tyrosine-protein phosphatase non-receptor type 1 (Homo sapiens) (UniProt P18031); experiment: Inhibitory activity against recombinant human PTP1B at 10 uM
T1 sequence (whole entry): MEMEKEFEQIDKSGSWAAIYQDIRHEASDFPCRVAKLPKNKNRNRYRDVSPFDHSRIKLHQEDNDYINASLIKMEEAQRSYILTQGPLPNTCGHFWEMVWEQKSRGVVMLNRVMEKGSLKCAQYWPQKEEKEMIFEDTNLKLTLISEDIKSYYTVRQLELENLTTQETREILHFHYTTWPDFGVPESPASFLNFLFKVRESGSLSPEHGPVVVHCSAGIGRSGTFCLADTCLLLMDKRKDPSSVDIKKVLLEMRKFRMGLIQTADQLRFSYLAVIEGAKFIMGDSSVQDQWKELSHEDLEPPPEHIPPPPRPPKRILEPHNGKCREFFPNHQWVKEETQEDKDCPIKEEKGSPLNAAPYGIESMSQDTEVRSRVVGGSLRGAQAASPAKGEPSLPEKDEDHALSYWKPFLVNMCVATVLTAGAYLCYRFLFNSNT

[2] = biological target: Serine/threonine-protein phosphatase PP1-gamma catalytic subunit (Homo sapiens, UniProt P36873); experiment: Inhibitory activity against Protein phosphatase 1 at 10 uM
Outline: (§1)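 Phosphatase selectivity panel using fluorescein diphosphate substrate at 20 μM, the same level as in the PTP-1B assay. Compound tested at a single concentration of 10 μM; percent inhibition of enzyme activity reported.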

[3] = biological target: T2, M-phase inducer phosphatase 1 (Homo sapiens) (UniProt P30304); experiment: Inhibitory activity against cdc25A phosphatase at 10 uM; outline: as §1
T2 sequence (whole entry): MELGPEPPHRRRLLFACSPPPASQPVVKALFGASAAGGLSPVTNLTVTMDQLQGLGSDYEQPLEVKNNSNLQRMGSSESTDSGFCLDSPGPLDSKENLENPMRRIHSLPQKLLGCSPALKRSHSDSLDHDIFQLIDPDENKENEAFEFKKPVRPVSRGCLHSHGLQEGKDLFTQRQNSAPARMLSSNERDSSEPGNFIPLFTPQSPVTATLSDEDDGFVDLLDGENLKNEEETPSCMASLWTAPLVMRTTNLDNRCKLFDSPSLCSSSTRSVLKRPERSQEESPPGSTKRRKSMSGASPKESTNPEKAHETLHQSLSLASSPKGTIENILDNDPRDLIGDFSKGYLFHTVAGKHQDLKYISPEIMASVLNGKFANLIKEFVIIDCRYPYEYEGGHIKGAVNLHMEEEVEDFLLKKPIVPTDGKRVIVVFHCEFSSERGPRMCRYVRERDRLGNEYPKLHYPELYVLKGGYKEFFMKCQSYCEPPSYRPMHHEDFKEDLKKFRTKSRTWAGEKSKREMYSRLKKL

[4] = biological target: T3, Receptor-type tyrosine-protein phosphatase C (Homo sapiens) (UniProt P08575); experiment: Inhibitory activity against CD45 phosphatase at 10 uM; outline: as §1
T3 sequence (whole entry): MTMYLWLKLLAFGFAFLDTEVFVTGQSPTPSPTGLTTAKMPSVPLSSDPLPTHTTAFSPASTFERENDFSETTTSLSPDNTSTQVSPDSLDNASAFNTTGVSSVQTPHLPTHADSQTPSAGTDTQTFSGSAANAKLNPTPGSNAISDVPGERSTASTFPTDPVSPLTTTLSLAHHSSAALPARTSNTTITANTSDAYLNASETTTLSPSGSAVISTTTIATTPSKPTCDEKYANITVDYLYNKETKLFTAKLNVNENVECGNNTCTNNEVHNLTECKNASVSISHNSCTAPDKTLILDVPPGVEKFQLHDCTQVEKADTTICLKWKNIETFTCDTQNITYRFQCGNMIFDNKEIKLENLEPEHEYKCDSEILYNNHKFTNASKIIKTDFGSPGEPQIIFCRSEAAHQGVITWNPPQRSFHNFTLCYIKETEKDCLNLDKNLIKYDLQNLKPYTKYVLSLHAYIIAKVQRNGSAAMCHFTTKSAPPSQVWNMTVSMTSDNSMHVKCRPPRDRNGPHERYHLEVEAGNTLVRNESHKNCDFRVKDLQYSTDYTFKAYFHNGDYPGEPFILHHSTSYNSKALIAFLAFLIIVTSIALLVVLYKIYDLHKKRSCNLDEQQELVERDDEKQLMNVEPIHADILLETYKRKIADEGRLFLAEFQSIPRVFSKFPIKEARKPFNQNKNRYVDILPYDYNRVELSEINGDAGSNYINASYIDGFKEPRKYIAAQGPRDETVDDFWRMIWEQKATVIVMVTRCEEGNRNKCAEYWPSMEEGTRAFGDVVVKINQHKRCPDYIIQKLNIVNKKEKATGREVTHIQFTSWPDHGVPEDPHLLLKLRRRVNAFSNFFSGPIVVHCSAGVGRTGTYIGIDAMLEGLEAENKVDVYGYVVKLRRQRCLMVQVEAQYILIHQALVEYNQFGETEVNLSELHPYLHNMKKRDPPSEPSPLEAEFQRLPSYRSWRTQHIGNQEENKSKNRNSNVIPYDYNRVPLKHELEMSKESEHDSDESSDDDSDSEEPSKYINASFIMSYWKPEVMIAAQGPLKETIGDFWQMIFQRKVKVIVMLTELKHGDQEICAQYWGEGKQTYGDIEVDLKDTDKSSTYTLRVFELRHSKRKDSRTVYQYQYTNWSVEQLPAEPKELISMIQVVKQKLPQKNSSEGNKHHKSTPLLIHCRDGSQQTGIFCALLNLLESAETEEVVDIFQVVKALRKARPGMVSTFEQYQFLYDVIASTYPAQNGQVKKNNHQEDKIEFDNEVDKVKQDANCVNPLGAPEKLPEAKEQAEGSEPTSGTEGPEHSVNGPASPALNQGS

[5] = biological target: Dual specificity protein phosphatase 3 (Homo sapiens, UniProt P51452); experiment: Inhibitory activity against VH1-related phosphatase VHR at 10 uM; outline: as §1
[6] = biological target: T4, Tyrosine-protein phosphatase non-receptor type 1 (Homo sapiens, UniProt P18031); experiment: Inhibitory activity against recombinant human PTP1B
T4 sequence (P18031 whole entry): T1 sequence (whole entry)
Outline: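 Recombinant human PTP-1B (0.1 μg) incubated with 20 μM fluorescein diphosphate and compound in 30 mM Tris, 75 mM NaCl, 0.67 mM EDTA, 1 mM DTT, pH 8.0, for 1 h at room temperature. Product fluorescein monophosphate read by fluorescence (ex 485 nm, em 538 nm). IC50 reported.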

[7] = biological target: Receptor-type tyrosine-protein phosphatase F (Homo sapiens, UniProt P10586); experiment: Inhibitory activity against LAR protein tyrosine phosphatase at 10 uM; outline: as §1
[8] = biological target: Tyrosine-protein phosphatase YopH (Yersinia enterocolitica) (UniProt P15273); experiment: Inhibitory activity against YOP protein tyrosine phosphatase at 10 uM
Outline: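 Yop phosphatase tested in the nine-phosphatase selectivity panel with 20 μM fluorescein diphosphate as substrate. Inhibitor tested at a single concentration of 10 μM; the value is % inhibition.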

[9] = biological target: T5, M-phase inducer phosphatase 2 (Homo sapiens) (UniProt P30305); experiment: Inhibitory activity against cdc25B phosphatase at 10 uM; outline: as §1
T5 sequence (whole entry): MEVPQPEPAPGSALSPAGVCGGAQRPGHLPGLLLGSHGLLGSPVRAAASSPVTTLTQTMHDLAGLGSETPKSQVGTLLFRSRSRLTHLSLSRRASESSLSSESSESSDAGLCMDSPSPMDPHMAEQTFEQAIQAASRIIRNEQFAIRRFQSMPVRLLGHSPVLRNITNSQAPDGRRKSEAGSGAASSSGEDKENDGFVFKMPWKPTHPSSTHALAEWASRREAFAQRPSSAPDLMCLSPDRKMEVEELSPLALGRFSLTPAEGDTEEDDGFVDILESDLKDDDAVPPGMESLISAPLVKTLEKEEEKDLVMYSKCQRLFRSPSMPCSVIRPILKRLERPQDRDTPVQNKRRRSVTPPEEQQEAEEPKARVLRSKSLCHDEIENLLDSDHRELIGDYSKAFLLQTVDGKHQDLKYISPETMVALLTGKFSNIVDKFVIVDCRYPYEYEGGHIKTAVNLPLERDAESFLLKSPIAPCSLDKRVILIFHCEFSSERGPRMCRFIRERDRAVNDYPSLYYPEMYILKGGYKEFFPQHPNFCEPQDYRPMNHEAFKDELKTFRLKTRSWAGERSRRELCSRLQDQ

[10] = Inhibitory activity against protein phosphatase type 2A at 10 uM; outline: as §1

Sequence of Serine/threonine-protein phosphatase PP1-gamma catalytic subunit (P36873 2-323 limits assumed): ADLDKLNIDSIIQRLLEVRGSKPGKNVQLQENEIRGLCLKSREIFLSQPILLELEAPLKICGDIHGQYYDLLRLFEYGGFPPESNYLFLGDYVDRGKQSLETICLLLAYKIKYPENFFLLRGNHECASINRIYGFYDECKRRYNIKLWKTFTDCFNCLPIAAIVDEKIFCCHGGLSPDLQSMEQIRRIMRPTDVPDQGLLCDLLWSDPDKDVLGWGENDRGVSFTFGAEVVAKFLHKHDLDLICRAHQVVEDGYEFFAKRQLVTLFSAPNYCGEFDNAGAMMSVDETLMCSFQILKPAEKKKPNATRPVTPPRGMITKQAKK
Sequence of Dual specificity protein phosphatase 3 (P51452 whole entry, looked up): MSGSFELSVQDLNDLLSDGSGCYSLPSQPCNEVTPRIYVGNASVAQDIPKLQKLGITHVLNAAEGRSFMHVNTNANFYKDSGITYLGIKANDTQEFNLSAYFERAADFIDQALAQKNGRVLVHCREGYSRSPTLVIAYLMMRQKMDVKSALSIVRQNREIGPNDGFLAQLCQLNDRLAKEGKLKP
Sequence of Receptor-type tyrosine-protein phosphatase F (P10586 whole entry): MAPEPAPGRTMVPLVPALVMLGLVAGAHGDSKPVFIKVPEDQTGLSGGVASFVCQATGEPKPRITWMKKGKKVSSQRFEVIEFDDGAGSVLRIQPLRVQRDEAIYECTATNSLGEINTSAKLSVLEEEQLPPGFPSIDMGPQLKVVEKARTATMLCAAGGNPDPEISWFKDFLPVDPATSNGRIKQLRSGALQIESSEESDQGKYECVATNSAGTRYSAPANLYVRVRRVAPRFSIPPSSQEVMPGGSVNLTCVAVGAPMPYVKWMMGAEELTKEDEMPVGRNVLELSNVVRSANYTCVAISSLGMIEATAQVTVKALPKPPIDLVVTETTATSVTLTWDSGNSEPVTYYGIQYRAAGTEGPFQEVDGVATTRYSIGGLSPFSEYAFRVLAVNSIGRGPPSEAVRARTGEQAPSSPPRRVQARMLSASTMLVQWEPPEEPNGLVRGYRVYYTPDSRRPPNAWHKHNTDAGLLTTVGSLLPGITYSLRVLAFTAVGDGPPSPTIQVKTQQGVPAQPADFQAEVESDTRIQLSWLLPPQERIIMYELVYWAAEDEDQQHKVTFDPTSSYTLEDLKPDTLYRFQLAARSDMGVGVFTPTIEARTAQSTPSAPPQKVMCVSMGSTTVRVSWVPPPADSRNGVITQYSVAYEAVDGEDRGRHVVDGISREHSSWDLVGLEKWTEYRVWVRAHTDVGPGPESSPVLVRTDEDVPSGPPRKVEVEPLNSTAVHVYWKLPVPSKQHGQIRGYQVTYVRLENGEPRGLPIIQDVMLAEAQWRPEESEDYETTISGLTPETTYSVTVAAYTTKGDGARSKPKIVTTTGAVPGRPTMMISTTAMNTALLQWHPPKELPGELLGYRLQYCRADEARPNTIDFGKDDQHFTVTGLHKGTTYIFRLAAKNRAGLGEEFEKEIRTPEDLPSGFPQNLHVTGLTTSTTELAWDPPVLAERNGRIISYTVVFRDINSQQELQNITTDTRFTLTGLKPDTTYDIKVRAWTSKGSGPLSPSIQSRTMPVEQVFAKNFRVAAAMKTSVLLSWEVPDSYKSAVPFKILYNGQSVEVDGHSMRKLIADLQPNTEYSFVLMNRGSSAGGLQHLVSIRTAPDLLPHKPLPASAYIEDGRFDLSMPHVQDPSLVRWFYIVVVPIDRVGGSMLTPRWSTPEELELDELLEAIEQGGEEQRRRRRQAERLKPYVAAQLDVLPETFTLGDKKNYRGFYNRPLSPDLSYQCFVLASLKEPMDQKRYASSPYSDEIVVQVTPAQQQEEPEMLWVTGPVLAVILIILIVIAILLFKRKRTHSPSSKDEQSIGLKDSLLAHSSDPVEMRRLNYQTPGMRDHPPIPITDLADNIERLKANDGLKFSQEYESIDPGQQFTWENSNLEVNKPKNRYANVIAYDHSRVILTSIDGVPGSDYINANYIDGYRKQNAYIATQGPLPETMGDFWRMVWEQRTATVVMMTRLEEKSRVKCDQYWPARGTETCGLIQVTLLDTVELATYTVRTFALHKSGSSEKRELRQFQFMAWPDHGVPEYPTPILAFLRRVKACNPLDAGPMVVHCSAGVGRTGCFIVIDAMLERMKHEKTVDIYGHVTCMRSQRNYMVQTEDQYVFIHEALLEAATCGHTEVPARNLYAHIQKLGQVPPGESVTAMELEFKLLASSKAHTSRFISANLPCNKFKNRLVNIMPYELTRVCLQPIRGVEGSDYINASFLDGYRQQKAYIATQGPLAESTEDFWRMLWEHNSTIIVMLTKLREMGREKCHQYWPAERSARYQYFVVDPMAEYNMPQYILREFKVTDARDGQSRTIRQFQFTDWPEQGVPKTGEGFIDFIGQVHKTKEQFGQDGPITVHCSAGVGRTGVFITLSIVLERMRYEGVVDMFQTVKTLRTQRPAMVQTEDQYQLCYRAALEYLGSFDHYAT
Sequence of Tyrosine-protein phosphatase YopH (Yersinia enterocolitica) (P15273 whole entry): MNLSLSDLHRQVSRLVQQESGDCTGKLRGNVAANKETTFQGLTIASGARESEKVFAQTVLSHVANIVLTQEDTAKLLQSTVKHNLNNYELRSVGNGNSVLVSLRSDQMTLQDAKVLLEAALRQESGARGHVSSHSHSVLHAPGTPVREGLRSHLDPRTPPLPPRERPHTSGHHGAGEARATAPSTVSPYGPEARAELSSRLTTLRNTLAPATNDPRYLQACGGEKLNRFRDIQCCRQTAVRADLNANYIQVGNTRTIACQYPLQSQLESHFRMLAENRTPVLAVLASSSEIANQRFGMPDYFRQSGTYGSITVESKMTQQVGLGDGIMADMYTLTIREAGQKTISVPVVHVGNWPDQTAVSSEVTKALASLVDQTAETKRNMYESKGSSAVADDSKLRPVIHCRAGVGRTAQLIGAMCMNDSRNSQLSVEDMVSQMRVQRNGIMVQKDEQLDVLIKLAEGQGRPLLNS

In the case of COc1ccc(C(=O)c2ccc3c(-c4ccc(OCC(=O)O)cc4)noc(C)c2-3)cc1, the inhibition [1] is reported as “inactive”.

Compound O=C(O)COc1ccc(-c2noc(-c3ccccc3)c3cccc2-3)cc1 has an inhibition [1] of 1.1%.

With CCOC(=O)/C=C/c1ccc2c(-c3ccc(OCC(=O)O)cc3)nocc1-2 the inhibition [1] was “inactive”.

With O=C(O)COc1ccc(-c2nocc3c(C(=O)CCC4CCCC4)ccc2-3)cc1 the inhibition [1] was 42.4%.

With O=C(O)COc1ccc(-c2nocc3c(C(=O)c4ccc(Cl)cc4Cl)ccc2-3)cc1 the inhibition [1] was 38%.

With COc1ccc(C(=O)c2ccc3c(-c4ccc(O[C@@H](Cc5ccccc5)C(=O)O)cc4)nocc2-3)cc1 the inhibition [2] was 63.5%, the inhibition [3] was 10.3% and the inhibition [4] was 95.7%. The inhibition [5] was -6.83%, the inhibition [1] was 80.1% and the IC50 [6] was 7.82 µM. For the same compound, the inhibition [7] was 17.3%, the inhibition [8] was 96.8% and the inhibition [9] was 89.7%.

For COc1ccc(C(=O)c2ccc3c(-c4ccc(OCC(=O)NCN5CCOCC5)cc4)nocc2-3)cc1, the inhibition [1] was “inactive”.

In the case of O=C(c1ccc2c(-c3ccc(OC(CCO)C(=O)O)cc3)nocc1-2)C1CCCC1 (configuration not stated), the inhibition [1] is reported as “inactive”.

In the case of COc1ccc(C(=O)c2ccc3c(-c4ccc(OCC(=O)NCCO)cc4)nocc2-3)cc1, the inhibition [1] is reported as “inactive”.

For O=C(O)COc1ccc(-c2nocc3c(C(=O)c4ccccc4F)ccc2-3)cc1, the inhibition [1] was 11.9%.

COc1ccc(C(=O)c2ccc3c(-c4cc(Br)c(OCC(=O)O)c(Br)c4)nocc2-3)cc1 showed an inhibition [2] of 106%, an inhibition [3] of 40.5% and an inhibition [4] of 100%. It also gave an inhibition [5] of 53.4%, an inhibition [1] of 101% and an IC50 [6] of 1.64 µM. It also gave an inhibition [7] of 57.7%, an inhibition [10] of 41.8% and an inhibition [8] of 101%. The inhibition [9] was 100%.

Compound COc1ccc(-c2nocc3c(C(=O)c4ccc(Cl)cc4Cl)ccc2-3)cc1 has an inhibition [1] of 101% and an IC50 [6] of 3.4 µM.

COc1ccccc1C(=O)c1ccc2c(-c3ccc(OCC(=O)O)cc3)nocc1-2 showed an inhibition [1] of 3.8%.

CCCCCCCCCCCCCCC(=O)c1ccc2c(-c3ccc(OCC(=O)O)cc3)nocc1-2 showed an inhibition [1] of 101% and an IC50 [6] of 0.27 µM.

Work on COc1ccc(-c2nocc3cccc2-3)cc1 yielded an inhibition [1] of 3%.

Work on COc1ccc(C(=O)c2ccc3c(-c4ccc(OC)cc4)nocc2-3)cc1 yielded an inhibition [1] of 32%.

With COc1ccc(O)c(CC(=O)c2ccc3c(-c4ccc(OCC(=O)O)cc4)nocc2-3)c1 the inhibition [1] was 48.7%.

CCOC(=O)COc1ccc(-c2nocc3cccc2-3)cc1 gave an inhibition [1] of 2.1%.

For Cc1onc(-c2ccc(OCC(=O)O)cc2)c2cccc1-2, the inhibition [1] was “inactive”.

In the case of O=C(O)COc1ccc(-c2nocc3c(C(=O)c4ccco4)ccc2-3)cc1, the inhibition [1] is reported as “inactive”.

With COc1ccc(C(=O)c2ccc3c(-c4ccc(OC(C(=O)O)C(=O)O)cc4)nocc2-3)cc1 the inhibition [1] was 3.3%.

For COCCNCc1ccc(C(=O)c2ccc3c(-c4ccc(OCC(=O)O)cc4)nocc2-3)cc1, the inhibition [1] was 10.2%.

With Oc1ccc(-c2nocc3cccc2-3)cc1 the inhibition [1] was 18.5%.

Work on O=C(O)COc1ccc(-c2nocc3c(C(=O)c4ccc(Cl)cc4)ccc2-3)cc1 yielded an inhibition [1] of 14.3%.

For O=C(O)COc1ccc(-c2nocc3c(C(=O)c4cccc(C(F)(F)F)c4)ccc2-3)cc1, the inhibition [1] was 68.9% and the IC50 [6] was 7.55 µM.

With COc1cccc(C(=O)c2ccc3c(-c4ccc(OCC(=O)O)cc4)nocc2-3)c1 the inhibition [1] was 87.4% and the IC50 [6] was 1.96 µM.

With O=C(O)COc1ccc(-c2nocc3cccc2-3)cc1 the inhibition [1] was 27.4%.

Work on O=C(c1ccc2c(-c3ccc(OC(C(=O)O)C(=O)O)cc3)nocc1-2)C1CCCC1 yielded an inhibition [1] of 76.7% and an IC50 [6] of 8.19 µM.

In the case of O=C(O)COc1ccc(-c2nocc3c(C(=O)C4CCCC4)ccc2-3)cc1, the inhibition [1] is reported as 15.7%.

For CC(=O)c1ccc2c(-c3ccc(OCC(=O)O)cc3)nocc1-2, the inhibition [1] was “inactive”.

In the case of COc1ccc(C(=O)c2ccc3c(-c4ccc(OCC(=O)N5CCN(Cc6ccccc6)CC5)cc4)nocc2-3)cc1, the inhibition [1] is reported as 68.8% and the IC50 [6] is reported as 5.48 µM.

Work on COc1ccc(CC(=O)c2ccc3c(-c4ccc(OCC(=O)O)cc4)nocc2-3)cc1 yielded an inhibition [1] of 85.5% and an IC50 [6] of 5.63 µM.

In the case of N#Cc1cccc(C(=O)c2ccc3c(-c4ccc(OCC(=O)O)cc4)nocc2-3)c1, the inhibition [1] is reported as “inactive”.
